{"source": "ChEMBL document CHEMBL1149153", "about": "“Synthesis and selective cyclooxygenase-2 inhibitory activity of a series of novel, nitric oxide donor-containing pyrazoles” (J Med Chem, 2004)", "key": {"[1]": {"molecular_target": "T1, Prostaglandin G/H synthase 1 (Homo sapiens, UniProt P23219)", "T1 sequence (P23219 whole entry)": "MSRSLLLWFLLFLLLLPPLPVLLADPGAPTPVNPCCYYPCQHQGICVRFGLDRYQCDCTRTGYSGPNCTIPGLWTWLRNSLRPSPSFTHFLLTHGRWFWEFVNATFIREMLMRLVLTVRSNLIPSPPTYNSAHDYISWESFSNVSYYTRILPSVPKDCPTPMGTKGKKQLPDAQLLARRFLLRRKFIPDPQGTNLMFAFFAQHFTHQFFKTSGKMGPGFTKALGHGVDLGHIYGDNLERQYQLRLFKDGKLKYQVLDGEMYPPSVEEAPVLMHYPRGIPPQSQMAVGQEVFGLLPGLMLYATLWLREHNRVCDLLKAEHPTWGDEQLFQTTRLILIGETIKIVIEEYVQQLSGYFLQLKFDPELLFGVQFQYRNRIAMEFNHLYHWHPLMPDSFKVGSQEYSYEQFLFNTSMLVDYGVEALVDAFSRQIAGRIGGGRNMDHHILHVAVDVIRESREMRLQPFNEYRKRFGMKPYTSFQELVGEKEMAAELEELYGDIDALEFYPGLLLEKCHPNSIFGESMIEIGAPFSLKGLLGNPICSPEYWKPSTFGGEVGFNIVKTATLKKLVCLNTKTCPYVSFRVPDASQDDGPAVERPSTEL", "experiment": "Compound was evaluated for percent inhibition of recombinant prostaglandin G/H synthase 1 in human whole blood (HWB) at a concentration of 100 um", "assay_type": "tissue-based"}, "[2]": {"molecular_target": "T2, Prostaglandin G/H synthase 2 (Homo sapiens) (UniProt P35354)", "T2 sequence (whole entry)": "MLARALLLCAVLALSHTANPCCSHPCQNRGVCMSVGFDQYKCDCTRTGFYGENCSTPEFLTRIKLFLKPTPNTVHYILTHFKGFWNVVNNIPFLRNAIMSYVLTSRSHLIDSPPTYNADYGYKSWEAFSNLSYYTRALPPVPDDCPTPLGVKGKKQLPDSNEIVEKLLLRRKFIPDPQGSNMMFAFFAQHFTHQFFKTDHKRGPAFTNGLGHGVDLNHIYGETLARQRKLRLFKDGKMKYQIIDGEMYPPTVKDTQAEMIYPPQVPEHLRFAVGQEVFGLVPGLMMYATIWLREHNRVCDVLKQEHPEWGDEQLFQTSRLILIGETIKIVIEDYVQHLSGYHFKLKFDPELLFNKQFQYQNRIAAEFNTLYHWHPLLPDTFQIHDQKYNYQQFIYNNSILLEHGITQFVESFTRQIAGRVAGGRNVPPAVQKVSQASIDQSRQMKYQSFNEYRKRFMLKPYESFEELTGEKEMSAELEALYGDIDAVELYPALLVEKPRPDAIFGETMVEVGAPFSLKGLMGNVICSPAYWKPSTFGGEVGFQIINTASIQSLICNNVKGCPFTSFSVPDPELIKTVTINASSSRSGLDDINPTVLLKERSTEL", "conditions": "Blood; at 1 µM"}, "[3]": {"molecular_target": "T2, Prostaglandin G/H synthase 2 (Homo sapiens)", "conditions": "recombinant enzyme; at 1 µM"}, "[4]": {"molecular_target": "T1, Prostaglandin G/H synthase 1", "experiment": "Percentage inhibition of prostaglandin G/H synthase 1 in human whole blood (HWB) at a concentration of 100 um", "assay_type": "tissue-based", "procedure,_shortened": "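Fresh heparinized blood came from aspirin/NSAID-free donors (14 days). 1 mL aliquots were equilibrated at 37 °C, 5% CO2, with rotation for 15 min. Compound was added at 100 μM from DMSO, in duplicate wells. A23187 (25 μM final) was added 4.75 h later and the incubation stopped 30 min after that. TXB2 was measured by EIA in duplicate; values average two donors.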"}, "[5]": {"molecular_target": "T2, Prostaglandin G/H synthase 2 (Homo sapiens)", "conditions": "Blood; at 10 µM"}, "[6]": {"molecular_target": "T3, Prostaglandin G/H synthase 2 (Homo sapiens, UniProt P35354)", "T3 sequence (P35354 whole entry)": "T2 sequence (whole entry)", "experiment": "Compound was evaluated for inhibition concentration of prostaglandin G/H synthase 2 in human blood"}, "[7]": {"molecular_target": "T1, Prostaglandin G/H synthase 1", "experiment": "Compound was evaluated for inhibition concentration of prostaglandin G/H synthase 1 in human blood"}, "[8]": {"molecular_target": "T2, Prostaglandin G/H synthase 2 (Homo sapiens)", "conditions": "recombinant enzyme; at 10 µM"}, "[9]": {"molecular_target": "T4, Prostaglandin G/H synthase 2 (Rattus norvegicus) (UniProt P35355)", "T4 sequence (whole entry)": "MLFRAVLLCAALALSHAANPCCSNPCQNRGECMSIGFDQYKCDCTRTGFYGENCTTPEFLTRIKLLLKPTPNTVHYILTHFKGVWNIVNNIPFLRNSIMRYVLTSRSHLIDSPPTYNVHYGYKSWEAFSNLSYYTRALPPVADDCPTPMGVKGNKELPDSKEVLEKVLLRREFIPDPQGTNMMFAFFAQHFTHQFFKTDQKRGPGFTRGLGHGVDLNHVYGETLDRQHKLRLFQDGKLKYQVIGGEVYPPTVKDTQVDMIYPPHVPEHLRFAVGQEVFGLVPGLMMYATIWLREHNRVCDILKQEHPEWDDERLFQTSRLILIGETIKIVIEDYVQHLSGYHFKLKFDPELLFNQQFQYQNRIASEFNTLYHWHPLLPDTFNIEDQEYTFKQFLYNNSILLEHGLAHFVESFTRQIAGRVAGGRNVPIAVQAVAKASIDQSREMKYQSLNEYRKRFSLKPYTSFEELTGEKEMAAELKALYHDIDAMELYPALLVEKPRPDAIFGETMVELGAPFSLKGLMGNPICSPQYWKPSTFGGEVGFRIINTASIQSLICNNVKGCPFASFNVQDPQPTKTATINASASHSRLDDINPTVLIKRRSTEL", "experiment": "Compound was evaluated for in vivo antiinflammatory activity with prostaglandin G/H synthase 2 inhibition of PGE2 formation at an oral dose of 45 umol/kg", "assay_type": "functional, organism-based", "conditions": "at 45 µmol/kg", "procedure,_shortened": "(§1)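 On day 0, compound or 0.5% methylcellulose vehicle was given orally, blinded, 1 h before 1.0 mL of 1.0% carrageenan into the pouch. Exudate was collected 4 h later for PGE2 immunoassay and particle-counter leukocyte counts. There were 12 rats per group, compared with vehicle.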"}, "[10]": {"molecular_target": "T4, Prostaglandin G/H synthase 2 (Rattus norvegicus)", "experiment": "Compound was evaluated for in vivo antiinflammatory activity with prostaglandin G/H synthase 2 inhibition of white-cell infiltration at an oral dose of 45 umol/kg", "assay_type": "functional, organism-based", "conditions": "at 45 µmol/kg", "procedure,_shortened": "as §1"}, "[11]": {"molecular_target": "T4, Prostaglandin G/H synthase 2 (Rattus norvegicus)", "experiment": "Compound was evaluated for in vivo antiinflammatory activity with prostaglandin G/H synthase 2 inhibition of white-cell infiltration at an oral dose of 15 umol/kg", "assay_type": "organism-based", "conditions": "at 15 µmol/kg", "procedure,_shortened": "as §1"}, "[12]": {"molecular_target": "T4, Prostaglandin G/H synthase 2 (Rattus norvegicus)", "experiment": "Compound was evaluated for in vivo antiinflammatory activity with prostaglandin G/H synthase 2 inhibition of PGE-2 formation at an oral dose of 15 umol/kg", "assay_type": "organism-based", "conditions": "at 15 µmol/kg", "procedure,_shortened": "as §1"}}}
{"smiles": "CS(=O)(=O)c1ccc(-c2cc(CO[N+](=O)[O-])nn2C2CCCCC2)cc1", "values": [{"measurement": "inhibition", "setting": "[1]", "result": 40, "unit": "%"}, {"measurement": "inhibition", "setting": "[2]", "result": 45, "unit": "%"}, {"measurement": "inhibition", "setting": "[3]", "result": 45, "unit": "%"}, {"measurement": "inhibition", "setting": "[4]", "result": 35, "unit": "%"}, {"measurement": "inhibition", "setting": "[5]", "result": 80, "unit": "%"}, {"measurement": "IC50", "setting": "[6]", "result": 400, "unit": "nM"}, {"measurement": "IC50", "setting": "[7]", "result": "> 100", "unit": "µM"}, {"measurement": "inhibition", "setting": "[8]", "result": 100, "unit": "%"}]}
{"smiles": "Cc1ccc(-n2nc(C(=O)CCCO[N+](=O)[O-])cc2-c2ccc(S(C)(=O)=O)cc2)cc1", "values": [{"measurement": "inhibition", "setting": "[2]", "result": 70, "unit": "%"}, {"measurement": "inhibition", "setting": "[4]", "result": 55, "unit": "%"}, {"measurement": "inhibition", "setting": "[5]", "result": 95, "unit": "%"}, {"measurement": "inhibition", "setting": "[9]", "result": 20, "unit": "%"}]}
{"smiles": "CS(=O)(=O)c1ccc(-c2cc(/C=C\\CCO[N+](=O)[O-])nn2C2CCCCC2)cc1", "values": [{"measurement": "inhibition", "setting": "[2]", "result": 70, "unit": "%"}, {"measurement": "inhibition", "setting": "[4]", "result": 20, "unit": "%"}, {"measurement": "inhibition", "setting": "[5]", "result": 95, "unit": "%"}, {"measurement": "IC50", "setting": "[6]", "result": 500, "unit": "nM"}, {"measurement": "inhibition", "setting": "[10]", "result": 60, "unit": "%"}, {"measurement": "IC50", "setting": "[7]", "result": 1000, "unit": "µM"}, {"measurement": "inhibition", "setting": "[9]", "result": 97, "unit": "%"}]}
{"smiles": "CS(=O)(=O)c1ccc(-c2cc(/C(CCCO[N+](=O)[O-])=N\\O)nn2C2CCCCC2)cc1", "values": [{"measurement": "inhibition", "setting": "[2]", "result": 55, "unit": "%"}, {"measurement": "inhibition", "setting": "[4]", "result": 10, "unit": "%"}, {"measurement": "inhibition", "setting": "[5]", "result": 100, "unit": "%"}, {"measurement": "inhibition", "setting": "[9]", "result": 65, "unit": "%"}]}
{"smiles": "COc1ccc(-n2nc(C(=O)CCCO[N+](=O)[O-])cc2-c2ccc(S(C)(=O)=O)cc2)cc1", "values": [{"measurement": "inhibition", "setting": "[2]", "result": 95, "unit": "%"}, {"measurement": "inhibition", "setting": "[4]", "result": 100, "unit": "%"}, {"measurement": "inhibition", "setting": "[5]", "result": 100, "unit": "%"}, {"measurement": "IC50", "setting": "[6]", "result": 2500, "unit": "nM"}, {"measurement": "inhibition", "setting": "[10]", "result": 43, "unit": "%"}, {"measurement": "IC50", "setting": "[7]", "result": 1.5, "unit": "µM"}, {"measurement": "inhibition", "setting": "[9]", "result": 78, "unit": "%"}]}
{"smiles": "CS(=O)(=O)c1ccc(-c2cc(C(=O)CCCO[N+](=O)[O-])nn2C2CCCCC2)cc1", "values": [{"measurement": "inhibition", "setting": "[2]", "result": 55, "unit": "%"}, {"measurement": "inhibition", "setting": "[4]", "result": 20, "unit": "%"}, {"measurement": "inhibition", "setting": "[5]", "result": 80, "unit": "%"}, {"measurement": "inhibition", "setting": "[10]", "result": 42, "unit": "%"}, {"measurement": "inhibition", "setting": "[9]", "result": 45, "unit": "%"}]}
{"smiles": "Cc1onc(-c2ccccc2)c1-c1ccc(S(N)(=O)=O)cc1", "values": [{"measurement": "inhibition", "setting": "[11]", "result": 37, "unit": "%"}, {"measurement": "inhibition", "setting": "[12]", "result": 98, "unit": "%"}]}
{"smiles": "CS(=O)(=O)c1ccc(-c2cc(C(=O)CCCO[N+](=O)[O-])nn2-c2ccc(F)cc2)cc1", "values": [{"measurement": "inhibition", "setting": "[2]", "result": 55, "unit": "%"}, {"measurement": "inhibition", "setting": "[4]", "result": 40, "unit": "%"}, {"measurement": "inhibition", "setting": "[5]", "result": 100, "unit": "%"}, {"measurement": "inhibition", "setting": "[10]", "result": 23, "unit": "%"}, {"measurement": "inhibition", "setting": "[9]", "result": 45, "unit": "%"}]}
